Measurements from ChEMBL document CHEMBL1145212, “Fluorinated diaryl sulfides as serotonin transporter ligands: synthesis, structure-activity relationship study, and in vivo evaluation of fluorine-18-labeled compounds as PET imaging agents” (J Med Chem, 2005).

Columns and labels:
[1] = target: Sodium-dependent dopamine transporter (Homo sapiens, UniProt Q01959); assay: In vitro displacement of [3H]GBR-12935 from human dopamine transporter expressed in HEK293 cells; type: cell-based
How it was run: (§1)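 Competitive binding using cloned human transporters expressed in HEK-293 cells. NET was labelled with [³H]nisoxetine and DAT with [³H]GBR12935, following a previously published procedure.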

[2] = target: Sodium-dependent noradrenaline transporter (Homo sapiens, UniProt P23975); assay: In vitro displacement of [3H]nisoxetine from human norepinephrine transporter expressed in HEK293 cells; type: cell-based; how it was run: as §1
Chain of Sodium-dependent noradrenaline transporter (P23975 whole entry): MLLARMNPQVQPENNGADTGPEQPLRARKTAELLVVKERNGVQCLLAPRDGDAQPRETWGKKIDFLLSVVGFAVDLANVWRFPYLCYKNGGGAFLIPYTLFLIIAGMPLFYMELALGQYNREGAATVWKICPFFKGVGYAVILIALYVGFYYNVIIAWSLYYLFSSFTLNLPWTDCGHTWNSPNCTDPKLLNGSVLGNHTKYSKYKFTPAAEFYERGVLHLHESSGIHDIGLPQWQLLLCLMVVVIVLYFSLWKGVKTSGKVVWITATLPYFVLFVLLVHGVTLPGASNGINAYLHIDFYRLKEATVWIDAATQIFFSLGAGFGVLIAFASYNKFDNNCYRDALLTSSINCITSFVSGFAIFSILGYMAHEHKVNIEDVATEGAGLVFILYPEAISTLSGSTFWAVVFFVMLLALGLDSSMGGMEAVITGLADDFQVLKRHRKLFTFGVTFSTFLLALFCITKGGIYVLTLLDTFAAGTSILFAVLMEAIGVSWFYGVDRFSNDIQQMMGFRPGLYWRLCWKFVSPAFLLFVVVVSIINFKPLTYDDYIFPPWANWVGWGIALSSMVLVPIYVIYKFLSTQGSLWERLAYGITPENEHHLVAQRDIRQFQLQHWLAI

Chain of Sodium-dependent dopamine transporter (Q01959 whole entry): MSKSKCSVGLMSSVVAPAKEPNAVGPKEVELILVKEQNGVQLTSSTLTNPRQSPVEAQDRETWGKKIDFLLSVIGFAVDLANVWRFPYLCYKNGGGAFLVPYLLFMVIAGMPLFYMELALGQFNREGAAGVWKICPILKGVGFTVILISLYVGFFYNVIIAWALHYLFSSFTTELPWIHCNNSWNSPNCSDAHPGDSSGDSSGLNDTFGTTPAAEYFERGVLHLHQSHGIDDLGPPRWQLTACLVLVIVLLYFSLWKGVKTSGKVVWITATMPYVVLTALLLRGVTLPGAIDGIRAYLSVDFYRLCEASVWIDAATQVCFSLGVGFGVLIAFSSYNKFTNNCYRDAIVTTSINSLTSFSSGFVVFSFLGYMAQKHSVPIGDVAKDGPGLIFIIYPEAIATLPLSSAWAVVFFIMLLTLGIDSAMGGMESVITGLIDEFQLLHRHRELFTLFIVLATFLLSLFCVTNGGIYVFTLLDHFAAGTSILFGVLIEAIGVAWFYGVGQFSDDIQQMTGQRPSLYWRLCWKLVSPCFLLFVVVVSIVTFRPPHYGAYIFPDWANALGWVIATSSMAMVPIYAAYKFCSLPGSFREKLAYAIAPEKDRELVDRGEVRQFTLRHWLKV

CCCNCc1ccccc1Sc1ccc(C)cc1N
Ki [1]: 3.55 µM | Ki [2]: > 10 µM
